Measurements: ChEMBL document CHEMBL1147823, “Conformationally constrained analogues of diacylglycerol. 26. Exploring the chemical space surrounding the C1 domain of protein kinase C with DAG-lactones containing aryl groups at the sn-1 and sn-2 positions” (J Med Chem, 2006)

Legend:
[1] = biological target: Protein kinase C alpha type (Homo sapiens, UniProt P17252); assay: Displacement of [20-3H]PDBU from recombinant PKCalpha in presence of phosphatidylserine
How it was run: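 Competition binding with recombinant single-isozyme PKC-α as the target enzyme. Each ligand's ability to displace bound [20-³H]phorbol 12,13-dibutyrate was measured in the presence of phosphatidylserine. Ki values were derived from the competition, and both E- and Z-isomers were assayed.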

[2] = biological target: T1, Protein kinase C delta type (Homo sapiens, UniProt Q05655); assay: Binding affinity to PKCdeltaC1b in presence of phospholipid
Target sequence in this assay (Q05655 whole entry): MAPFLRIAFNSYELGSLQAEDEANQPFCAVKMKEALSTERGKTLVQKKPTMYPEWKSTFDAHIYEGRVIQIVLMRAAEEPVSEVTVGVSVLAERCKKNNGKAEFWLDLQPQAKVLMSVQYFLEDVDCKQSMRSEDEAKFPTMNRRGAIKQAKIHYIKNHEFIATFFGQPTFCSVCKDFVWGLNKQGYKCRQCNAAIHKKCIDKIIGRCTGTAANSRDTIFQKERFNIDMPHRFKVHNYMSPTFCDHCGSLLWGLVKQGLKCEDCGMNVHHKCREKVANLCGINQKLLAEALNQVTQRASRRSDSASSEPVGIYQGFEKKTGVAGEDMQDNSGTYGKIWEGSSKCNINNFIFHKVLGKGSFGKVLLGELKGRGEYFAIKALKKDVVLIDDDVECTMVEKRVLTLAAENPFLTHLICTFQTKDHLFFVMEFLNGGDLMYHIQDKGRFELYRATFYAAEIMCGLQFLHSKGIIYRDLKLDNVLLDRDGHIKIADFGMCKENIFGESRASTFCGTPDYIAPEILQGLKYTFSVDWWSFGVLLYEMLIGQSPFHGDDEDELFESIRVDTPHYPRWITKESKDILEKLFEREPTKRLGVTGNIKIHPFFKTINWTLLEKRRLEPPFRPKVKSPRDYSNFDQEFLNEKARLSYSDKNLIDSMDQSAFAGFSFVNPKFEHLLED

[3] = biological target: T1, Protein kinase C delta type; assay: Binding affinity to PKCdeltaC1b in absence of phospholipid
Target sequence in this assay (Q05655 whole entry): as above

[4] = biological target: T1, Protein kinase C delta type; assay: Ratio of binding affinity to PKCdeltaC1b in presence to absence of phospholipid
Target sequence in this assay (Q05655 whole entry, looked up): as the sequence (Q05655 whole entry) above

## CC(C)C(CC(=O)OCC1(CO)C/C(=C\c2ccccc2O)C(=O)O1)C(C)C (stereo unspecified)
[1]
  Ki: 22 nM

## CC(C)C(CC(=O)OCC1(CO)C/C(=C\c2cccc(O)c2)C(=O)O1)C(C)C (stereo unspecified)
[1]
  Ki: 17 nM

## CCCCCC/C=C1/CC(CO)(COC(=O)CCCc2ccccc2)OC1=O (stereo unspecified)
[1]
  Ki: 17 nM

## CCCCCC/C=C1\CC(CO)(COC(=O)CCCc2ccccc2)OC1=O (stereo unspecified)
[1]
  Ki: 27 nM

## CC(C)C(C/C=C1\CC(CO)(COC(=O)c2ccc(O)cc2)OC1=O)C(C)C (stereo unspecified)
[1]
  Ki: 2400 nM
[2]
  Ki: 980 nM
[3]
  Ki: 16900 nM
[4]
  Ratio Ki: 17

## CCCCCCC/C=C1/CC(CO)(COC(=O)CCc2ccccc2)OC1=O (stereo unspecified)
[1]
  Ki: 14 nM

## CCCCCCCCC/C=C1\CC(CO)(COC(=O)c2ccccc2)OC1=O (stereo unspecified)
[1]
  Ki: 14 nM

## COc1ccccc1C(=O)OCC1(CO)C/C(=C\CC(C(C)C)C(C)C)C(=O)O1 (stereo unspecified)
[1]
  Ki: 73 nM

## CC(C)C(C/C=C1\CC(CO)(COC(=O)C2CCCCC2)OC1=O)C(C)C (stereo unspecified)
[1]
  Ki: 10 nM

## CC(C)C(CC(=O)OCC1(CO)C/C(=C\CCc2ccccc2)C(=O)O1)C(C)C (stereo unspecified)
[1]
  Ki: 9 nM

## CCCCCCCCC/C=C1/CC(CO)(COC(=O)c2ccccc2)OC1=O (stereo unspecified)
[1]
  Ki: 9 nM

## COc1ccc(C(=O)OCC2(CO)C/C(=C\CC(C(C)C)C(C)C)C(=O)O2)cc1 (stereo unspecified)
[1]
  Ki: 36 nM

## CC(C)C(C/C=C1\CC(CO)(COC(=O)c2ccccc2)OC1=O)C(C)C (stereo unspecified)
[1]
  Ki: 28 nM

## CC(C)C(C/C=C1\CC(CO)(COC(=O)c2cccc(O)c2)OC1=O)C(C)C (stereo unspecified)
[1]
  Ki: 670 nM

## CC(C)C(C/C=C1/CC(CO)(COC(=O)c2ccccc2)OC1=O)C(C)C (stereo unspecified)
[1]
  Ki: 16 nM

## CC(C)C(CC(=O)OCC1(CO)C/C(=C\c2ccccc2)C(=O)O1)C(C)C (stereo unspecified)
[1]
  Ki: 12 nM

## CC(C)C(CC(=O)OCC1(CO)C/C(=C\c2ccc(O)cc2)C(=O)O1)C(C)C (stereo unspecified)
[1]
  Ki: 19 nM
[2]
  Ki: 1.4 nM
[3]
  Ki: 170 nM
[4]
  Ratio Ki: 121

## CCCCCCCC/C=C1\CC(CO)(COC(=O)Cc2ccccc2)OC1=O (stereo unspecified)
[1]
  Ki: 44 nM

## COc1ccc(/C=C2\CC(CO)(COC(=O)CC(C(C)C)C(C)C)OC2=O)cc1 (stereo unspecified)
[1]
  Ki: 7 nM

## CC(C)C(CC(=O)OCC1(CO)C/C(=C\Cc2ccccc2)C(=O)O1)C(C)C (stereo unspecified)
[1]
  Ki: 14 nM

## CC(C)C(C/C=C1/CC(CO)(COC(=O)c2ccc(O)cc2)OC1=O)C(C)C (stereo unspecified)
[1]
  Ki: 983 nM

## CCCCCCC/C=C1\CC(CO)(COC(=O)CCc2ccccc2)OC1=O (stereo unspecified)
[1]
  Ki: 18 nM

## COc1ccc(C(=O)OCC2(CO)C/C(=C/CC(C(C)C)C(C)C)C(=O)O2)cc1 (stereo unspecified)
[1]
  Ki: 18 nM

## CCCCCCCCC/C=C1/CC(CO)(COC(=O)C2CCCCC2)OC1=O (stereo unspecified)
[1]
  Ki: 5 nM

## COc1cccc(/C=C2\CC(CO)(COC(=O)CC(C(C)C)C(C)C)OC2=O)c1 (stereo unspecified)
[1]
  Ki: 12 nM

## CC(C)C(C/C=C1/CC(CO)(COC(=O)C2CCCCC2)OC1=O)C(C)C (stereo unspecified)
[1]
  Ki: 8 nM

## COc1ccccc1/C=C1\CC(CO)(COC(=O)CC(C(C)C)C(C)C)OC1=O (stereo unspecified)
[1]
  Ki: 16 nM

## CCCCCCCCC/C=C1\CC(CO)(COC(=O)C2CCCCC2)OC1=O (stereo unspecified)
[1]
  Ki: 9 nM

## CC(C)C(C/C=C1/CC(CO)(COC(=O)c2ccccc2O)OC1=O)C(C)C (stereo unspecified)
[1]
  Ki: 30 nM

## CC(C)C(C/C=C1/CC(CO)(COC(=O)c2cccc(O)c2)OC1=O)C(C)C (stereo unspecified)
[1]
  Ki: 406 nM

## CCCCCCCC/C=C1/CC(CO)(COC(=O)Cc2ccccc2)OC1=O (stereo unspecified)
[1]
  Ki: 45 nM

## COc1cccc(C(=O)OCC2(CO)C/C(=C/CC(C(C)C)C(C)C)C(=O)O2)c1 (stereo unspecified)
[1]
  Ki: 24 nM

## COc1cccc(C(=O)OCC2(CO)C/C(=C\CC(C(C)C)C(C)C)C(=O)O2)c1 (stereo unspecified)
[1]
  Ki: 39 nM

## CC(C)C(C/C=C1\CC(CO)(COC(=O)c2ccccc2O)OC1=O)C(C)C (stereo unspecified)
[1]
  Ki: 67 nM

## COc1ccccc1C(=O)OCC1(CO)C/C(=C/CC(C(C)C)C(C)C)C(=O)O1 (stereo unspecified)
[1]
  Ki: 23 nM
